Test results: ChEMBL document CHEMBL1152830, “Synthesis of 2-sulfanyl-6-methyl-1,4-dihydropyrimidines as a new class of antifilarial agents” (Eur J Med Chem, 2008)
The source made the active and inactive calls. No cut-off for these calls is given here.

What was measured:
[1] = test system: Brugia malayi; assay: Antifilarial activity against Brugia malayi sub-periodic strain at 100 uM by MTT reduction assay; assay type: functional
How it was run: (§1)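 MTT reduction was measured on adult B. malayi worms after in vitro drug exposure. Each result is percent inhibition of MTT reduction relative to vehicle control, given as mean ± SD.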

[2] = test system: Brugia malayi; assay: Antifilarial activity against Brugia malayi sub-periodic strain assessed as complete loss of motility at 100 uM; assay type: functional, organism-based
How it was run: (§2)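 Adult B. malayi worms kept in vitro with compound, then motility scored. The worms were also moved to fresh drug-free medium at 37 °C for 30 min to judge whether paralysis was irreversible. The vehicle served as control.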

[3] = test system: Brugia malayi; assay: Antifilarial activity against transplanted adult worms of Brugia malayi sub-periodic strain in Meriones unguiculatus assessed as reduction in worm burden 12.5 mg/kg, ip for 5 days relative to control; assay type: functional, organism-based; set-up: dose 12.5 mg/kg
How it was run: (§3)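 Meriones unguiculatus (jirds) carrying transplanted adult B. malayi were dosed i.p. once daily for 5 days, 5 animals per group. Microfilariae in the peritoneal cavity were checked. Live male and female worms and sterilized females were counted. Results are percent relative to untreated controls, given as mean ± SD.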

[4] = test system: Brugia malayi; assay: Antifilarial activity against Brugia malayi sub-periodic strain assessed as motility at 100 uM; assay type: functional, organism-based; how it was run: as §2
[5] = test system: Brugia malayi; assay: Antifilarial activity against Brugia malayi sub-periodic strain assessed as motility at 50 uM; assay type: functional, organism-based; how it was run: as §2
[6] = test system: Brugia malayi; assay: Antifilarial activity against Brugia malayi sub-periodic strain assessed as sluggish motility at 400 uM; assay type: functional, organism-based; how it was run: as §2
[7] = test system: Brugia malayi; assay: Antifilarial activity against Brugia malayi sub-periodic strain at 400 uM by MTT reduction assay; assay type: functional, organism-based; how it was run: as §1
[8] = test system: Brugia malayi; assay: Antifilarial activity against Brugia malayi sub-periodic strain assessed as motility at 200 uM; assay type: functional, organism-based; how it was run: as §2
[9] = test system: Brugia malayi; assay: Embryostatic activity against transplanted adult worms of Brugia malayi sub-periodic strain in Meriones unguiculatus assessed as sterilized female worms at 12.5 mg/kg, ip for 5 days; assay type: functional; conditions: route intraperitoneal; how it was run: as §3
[10] = test system: Brugia malayi; assay: Antifilarial activity against Brugia malayi sub-periodic strain in Mastomys coucha assessed as microfilarial count at 25 mg/kg, ip for 5 days measured after 8 days; assay type: functional; conditions: route intraperitoneal
[11] = test system: Brugia malayi; assay: Antifilarial activity against Brugia malayi sub-periodic strain at 50 uM by MTT reduction assay; assay type: functional; how it was run: as §1
[12] = test system: Brugia malayi; assay: Embryostatic activity against Brugia malayi sub-periodic strain in Mastomys coucha assessed as sterilized female worms at 25 mg/kg, ip for 5 days; assay type: functional; conditions: route intraperitoneal
[13] = test system: Brugia malayi; assay: Antifilarial activity against Brugia malayi sub-periodic strain in Mastomys coucha assessed as reduction in worm burden at 25 mg/kg, ip for 5 days relative to control; assay type: functional; set-up: scale not given: the % may be the effect or the level left; conditions: route intraperitoneal
[14] = test system: Brugia malayi; assay: Antifilarial activity against Brugia malayi sub-periodic strain at 200 uM by MTT reduction assay; assay type: functional, organism-based; how it was run: as §1
[15] = test system: Brugia malayi; assay: Antifilarial activity against Brugia malayi sub-periodic strain at 25 uM by MTT reduction assay; assay type: functional; how it was run: as §1
[16] = test system: Brugia malayi; assay: Antifilarial activity against transplanted adult worms of Brugia malayi sub-periodic strain in Meriones unguiculatus assessed as reduction in worm burden 100 mg/kg, ip for 5 days relative to control; assay type: functional; set-up: scale not given: the % may be the effect or the level left; conditions: route intraperitoneal; how it was run: as §3
[17] = test system: Brugia malayi; assay: Antifilarial activity against Brugia malayi sub-periodic strain assessed as complete loss of motility at 25 uM; assay type: functional, organism-based; how it was run: as §2
[18] = test system: Brugia malayi; assay: Embryostatic activity against transplanted adult worms of Brugia malayi sub-periodic strain in Meriones unguiculatus assessed as sterilized female worms at 100 mg/kg, ip for 5 days; assay type: functional; conditions: route intraperitoneal; how it was run: as §3
[19] = test system: Brugia malayi; assay: Embryostatic activity against Brugia malayi sub-periodic strain in Mastomys coucha assessed as sterilized female worms at 50 mg/kg, ip for 5 days; assay type: functional; conditions: route intraperitoneal
[20] = test system: Mastomys coucha; assay: Toxicity against Mastomys coucha assessed as mortality at 50 to 100 mg/kg, ip for 5 days measured after 15 days; assay type: organism-based; set-up: dose 50-100 mg/kg, route intraperitoneal; conditions: in vivo, 360 h
How it was run: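 Normal (uninfected) Mastomys coucha received the compound i.p. once daily for 5 days. Animals were watched for mortality and for adverse effects on general and gross health during dosing and for up to 15 days after treatment.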

[21] = test system: Brugia malayi; assay: Antifilarial activity against Brugia malayi sub-periodic strain in Mastomys coucha assessed as reduction in worm burden at 100 mg/kg, ip for 5 days relative to control; assay type: functional; set-up: scale not given: the % may be the effect or the level left; conditions: route intraperitoneal
[22] = test system: Brugia malayi; assay: Antifilarial activity against Brugia malayi sub-periodic strain in Mastomys coucha assessed as microfilarial count at 100 mg/kg, ip for 5 days measured after 8 days; assay type: functional; conditions: route intraperitoneal
[23] = test system: Brugia malayi; assay: Embryostatic activity against Brugia malayi sub-periodic strain in Mastomys coucha assessed as sterilized female worms at 100 mg/kg, ip for 5 days; assay type: functional; conditions: route intraperitoneal
[24] = test system: Brugia malayi; assay: Antifilarial activity against Brugia malayi sub-periodic strain in Mastomys coucha assessed as microfilarial count at 50 mg/kg, ip for 5 days measured after 8 days; assay type: functional; conditions: route intraperitoneal
[25] = test system: Brugia malayi; assay: Antifilarial activity against Brugia malayi sub-periodic strain assessed as complete loss of motility at 50 uM; assay type: functional, organism-based; how it was run: as §2
[26] = test system: Brugia malayi; assay: Antifilarial activity against Brugia malayi sub-periodic strain in Mastomys coucha assessed as reduction in worm burden at 50 mg/kg, ip for 5 days relative to control; assay type: functional; set-up: scale not given: the % may be the effect or the level left; conditions: route intraperitoneal
[27] = test system: Brugia malayi; assay: Antifilarial activity against Brugia malayi sub-periodic strain assessed as sluggish motility at 25 uM; assay type: functional, organism-based; how it was run: as §2
[28] = test system: Brugia malayi; assay: Antifilarial activity against Brugia malayi sub-periodic strain assessed as motility at 25 uM; assay type: functional, organism-based; how it was run: as §2

Structure (SMILES): CCOC(=O)C1=C(C)NC(SCc2ccccc2)=NC1c1cccc([N+](=O)[O-])c1 (centres undefined)
- inhibition at 100 µM [1]: 43.1%
- Activity [2]: Active

Structure (SMILES): CCCCCCCCCCCCCCSC1=NC(c2cccc3ccccc23)C(C(=O)OCC)=C(C)N1 (centres undefined)
- inhibition at 100 µM [1]: 24.3%
- Activity [2]: Active

Structure (SMILES): CCN(CC)C(=O)N1CCN(C)CC1.O=C(O)CC(O)(CC(=O)O)C(=O)O [DIETHYLCARBAMAZINE CITRATE]
- Activity [3]: inactive
- Activity [4]: inactive
- Activity [5]: inactive
- Activity [6]: Active
- inhibition [7]: inactive
- inhibition [1]: inactive
- Activity [8]: inactive
- Activity [9]: 10.53%
- Activity [10]: 20.33
- inhibition [11]: inactive
- Activity [12]: 29.7%
- Activity [13]: 0%
- inhibition [14]: inactive

Structure (SMILES): CCCCCSC1=NC(c2cccc([N+](=O)[O-])c2)C(C(=O)OCC)=C(C)N1 (centres undefined)
- Activity [4]: inactive
- inhibition at 100 µM [1]: 15.4%

Structure (SMILES): CCCCCSC1=NC(c2ccc(F)cc2)C(C(=O)OCC)=C(C)N1 (centres undefined)
- inhibition at 25 µM [15]: 25.8%
- Activity [16]: 46.03%
- Activity [17]: Active
- Activity [18]: 34.31%
- Activity [19]: 38.1%
- Activity [20]: Non-toxic
- inhibition at 100 µM [1]: 68.6%
- Activity [21]: 50%
- Activity [22]: 142.67
- Activity [23]: 67.71%
- Activity [2]: Active
- Activity [24]: 116.5
- Activity [25]: Active
- inhibition at 50 µM [11]: 68.5%
- Activity [26]: 30.8%

Structure (SMILES): CCOC(=O)C1=C(C)NC(SCc2ccccc2)=NC1c1ccc(OC)cc1 (centres undefined)
- inhibition [15]: inactive
- Activity [20]: Non-toxic
- Activity [27]: Active
- inhibition at 100 µM [1]: 52.1%
- Activity [21]: 19.66%
- Activity [22]: 89.7
- Activity [23]: 34.58%
- Activity [2]: Active
- Activity [25]: Active
- inhibition at 50 µM [11]: 19.3%

Structure (SMILES): CCCCCCCCCCCCCCSC1=NC(c2ccc(F)cc2)C(C(=O)OCC)=C(C)N1 (centres undefined)
- Activity [5]: inactive
- inhibition [1]: inactive
- Activity [2]: Active
- inhibition [11]: inactive

Structure (SMILES): CCCCCSC1=NC(c2ccc(OC)cc2)C(C(=O)OCC)=C(C)N1 (centres undefined)
- Activity [4]: inactive
- inhibition at 100 µM [1]: 22.4%

Structure (SMILES): CCCCSC1=NC(c2cccc3ccccc23)C(C(=O)OCC)=C(C)N1 (centres undefined)
- inhibition at 25 µM [15]: 30.4%
- Activity [20]: Non-toxic
- Activity [27]: Active
- inhibition at 100 µM [1]: 49%
- Activity [21]: 0%
- Activity [22]: 47.33
- Activity [23]: 25.77%
- Activity [2]: Active
- Activity [25]: Active
- inhibition [11]: inactive

Structure (SMILES): CCCCCSC1=NC(c2ccc(Cl)cc2)C(C(=O)OCC)=C(C)N1 (centres undefined)
- Activity [4]: inactive
- inhibition [1]: inactive

Structure (SMILES): CCCCCSC1=NC(c2cccc3ccccc23)C(C(=O)OCC)=C(C)N1 (centres undefined)
- Activity [4]: inactive
- inhibition [1]: inactive

Structure (SMILES): CCOC(=O)C1=C(C)NC(SCc2ccccc2)=NC1c1cccc2ccccc12 (centres undefined)
- inhibition at 100 µM [1]: 18.9%
- Activity [2]: Active

Structure (SMILES): CCCCCCCCCCCCCCSC1=NC(c2ccc(OC)cc2)C(C(=O)OCC)=C(C)N1 (centres undefined)
- inhibition [15]: inactive
- Activity [28]: inactive
- Activity [4]: inactive
- Activity [5]: inactive
- inhibition [1]: inactive
- inhibition [11]: inactive

Structure (SMILES): CCCCSC1=NC(c2cccc([N+](=O)[O-])c2)C(C(=O)OCC)=C(C)N1 (centres undefined)
- inhibition at 100 µM [1]: 25.7%
- Activity [2]: Active
